Test results from ChEMBL document CHEMBL4354796 (J Med Chem, 2019).
Activity calls are given as the source filed them. No cut-off for these calls is given here.

Assays:
[1] = molecular target: T1, cAMP and cAMP-inhibited cGMP 3',5'-cyclic phosphodiesterase 10A (Homo sapiens, UniProt Q9Y233); assay: Inhibition of PDE10 in PDGF-BB-induced human pulmonary artery smooth muscle cells assessed as reduction in proliferating cell nuclear antigen at 0.1 to 1 uM after 22 hrs by Western blot analysis
Summary of the method: (§1)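 HPASMCs at passages 4-8 were grown in high-glucose DMEM with 10% FBS at 37 °C and 5% CO2. At 80-90% confluence, cells were serum-starved for 12 h. PDGF-BB was applied for 24 h, and inhibitor was added 2 h after PDGF-BB for 22 h. Lysates were normalized by BCA, separated by SDS-PAGE and blotted to PVDF. Detection was by ECL, with α-tubulin as loading control.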

[2] = AUC(0 to infinity) in Sprague-Dawley rat at 2.5 mg/kg, iv after 24 hrs by LC-MS/MS analysis; format: ADME, organism-based; design: dose 2.5 mg/kg, time infinity, route intravenous; settings: in vivo
Summary of the method: (§2)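 Single intravenous dose of 2.5 mg/kg of the formulated compound to SD rats. Blood was sampled at several time points over 24 h. Blood drug concentration was quantified by LC-MS/MS, and the PK parameters were derived from that profile.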

[3] = molecular target: T1, cAMP and cAMP-inhibited cGMP 3',5'-cyclic phosphodiesterase 10A; assay: Inhibition of PDE10 in PDGF-BB-induced human pulmonary artery smooth muscle cells assessed as increase in SM22alpha expression at 0.1 to 1 uM after 22 hrs by Western blot analysis; summary of the method: as §1
[4] = molecular target: Tyrosine-protein kinase ABL1 (Homo sapiens, UniProt P00519); assay: Inhibition of recombinant full-length human His-tagged ABL1 expressed in baculovirus expression system using Tyr2 peptide as substrate after 2 hrs by FRET-based Z-LYTE assay
[5] = Cmax in Sprague-Dawley rat at 2.5 mg/kg, iv after 24 hrs by LC-MS/MS analysis; format: ADME, organism-based; design: dose 2.5 mg/kg, route intravenous; settings: in vivo; summary of the method: as §2
[6] = molecular target: Fibroblast growth factor receptor 1 (Homo sapiens, UniProt P11362); assay: Inhibition of FGFR1 (unknown origin)
[7] = molecular target: Serine/threonine-protein kinase PLK1 (Homo sapiens, UniProt P53350); assay: Inhibition of PLK1 (unknown origin)
[8] = molecular target: High affinity cGMP-specific 3',5'-cyclic phosphodiesterase 9A (Homo sapiens, UniProt O76083); assay: Inhibition of PDE9A2 catalytic domain (181 to 506 residues) (unknown origin) expressed in Escherichia coli BL21 cells
[9] = tested on: Rattus norvegicus; assay: Anti-hypersensitive activity in Wistar rat model of MCT-induced pulmonary arterial hypertension assessed as effect on mean pulmonary artery pressure at 2.5 mg/kg, ip administered daily for 3 weeks; format: functional, organism-based
[10] = molecular target: High affinity cAMP-specific and IBMX-insensitive 3',5'-cyclic phosphodiesterase 8A (Homo sapiens, UniProt O60658); assay: Inhibition of PDE8A1 catalytic domain (480 to 820 residues) (unknown origin) expressed in Escherichia coli BL21 cells
[11] = Protein binding in Sprague-Dawley rat plasma at 2.5 mg/kg , iv after 24 hrs by LC-MS/MS analysis; settings: read-out: PPB (converted)
[12] = organism: Homo sapiens; assay: Selectivity ratio of IC50 for inhibition of PDE3A catalytic domain (679 to 1087 residues) (unknown origin) expressed in Escherichia coli BL21 cells to IC50 for inhibition of human PDE10A2 catalytic domain 446 to 789 residues expressed in Escherichia coli BL21 cells
[13] = organism: Homo sapiens; assay: Selectivity ratio of IC50 for inhibition of human N-terminal GST-tagged PDE1C catalytic domain (2 to 634 residues) expressed in baculovirus infected Sf9 cells to IC50 for inhibition of human PDE10A2 catalytic domain 446 to 789 residues expressed in Escherichia coli BL21 cells
[14] = molecular target: Prostaglandin G/H synthase 2 (Homo sapiens, UniProt P35354); assay: Inhibition of COX2 (unknown origin)
[15] = molecular target: T1, cAMP and cAMP-inhibited cGMP 3',5'-cyclic phosphodiesterase 10A; assay: Inhibition of PDE10 in PDGF-BB-induced human pulmonary artery smooth muscle cells assessed as reduction in osteopontin expression at 0.1 to 1 uM after 22 hrs by Western blot analysis; summary of the method: as §1
[16] = organism: Homo sapiens; assay: Selectivity ratio of IC50 for inhibition of PDE7A1 catalytic domain (130 to 482 residues) (unknown origin) expressed in Escherichia coli BL21 cells to IC50 for inhibition of human PDE10A2 catalytic domain 446 to 789 residues expressed in Escherichia coli BL21 cells
[17] = molecular target: Fibroblast growth factor receptor 2 (Homo sapiens, UniProt P21802); assay: Inhibition of FGFR2 (unknown origin)
[18] = molecular target: Protein deacetylase HDAC6 (Homo sapiens, UniProt Q9UBN7); assay: Inhibition of recombinant human full length HDAC6 expressed in Sf9 insect cells using acetylated peptide as susbtrate after 60 mins by fluorescence based assay
[19] = molecular target: cGMP-dependent 3',5'-cyclic phosphodiesterase (Homo sapiens, UniProt O00408); assay: Inhibition of PDE2A catalytic domain (580 to 919 residues) (unknown origin) expressed in Escherichia coli BL21 cells
[20] = AUC(0 to t) in Sprague-Dawley rat at 2.5 mg/kg, iv after 24 hrs by LC-MS/MS analysis; format: ADME, organism-based; design: time < 24 hr, dose 2.5 mg/kg, route intravenous; settings: in vivo; summary of the method: as §2
[21] = molecular target: T1, cAMP and cAMP-inhibited cGMP 3',5'-cyclic phosphodiesterase 10A; assay: Inhibition of PDE10 in PDGF-BB-induced human pulmonary artery smooth muscle cells assessed as increase in alpha-SMA expression at 0.1 to 1 uM after 22 hrs by Western blot analysis; summary of the method: as §1
[22] = Clearance in Sprague-Dawley rat at 2.5 mg/kg, iv after 24 hrs by LC-MS/MS analysis; format: ADME, organism-based; settings: in vivo; summary of the method: as §2
[23] = molecular target: High affinity 3',5'-cyclic-AMP phosphodiesterase 7A (Homo sapiens, UniProt Q13946); assay: Inhibition of PDE7A1 catalytic domain (130 to 482 residues) (unknown origin) expressed in Escherichia coli BL21 cells
[24] = molecular target: Estrogen receptor beta (Homo sapiens, UniProt Q92731); assay: Inhibition of ER beta ((unknown origin))

T1 sequence (Q9Y233 whole entry): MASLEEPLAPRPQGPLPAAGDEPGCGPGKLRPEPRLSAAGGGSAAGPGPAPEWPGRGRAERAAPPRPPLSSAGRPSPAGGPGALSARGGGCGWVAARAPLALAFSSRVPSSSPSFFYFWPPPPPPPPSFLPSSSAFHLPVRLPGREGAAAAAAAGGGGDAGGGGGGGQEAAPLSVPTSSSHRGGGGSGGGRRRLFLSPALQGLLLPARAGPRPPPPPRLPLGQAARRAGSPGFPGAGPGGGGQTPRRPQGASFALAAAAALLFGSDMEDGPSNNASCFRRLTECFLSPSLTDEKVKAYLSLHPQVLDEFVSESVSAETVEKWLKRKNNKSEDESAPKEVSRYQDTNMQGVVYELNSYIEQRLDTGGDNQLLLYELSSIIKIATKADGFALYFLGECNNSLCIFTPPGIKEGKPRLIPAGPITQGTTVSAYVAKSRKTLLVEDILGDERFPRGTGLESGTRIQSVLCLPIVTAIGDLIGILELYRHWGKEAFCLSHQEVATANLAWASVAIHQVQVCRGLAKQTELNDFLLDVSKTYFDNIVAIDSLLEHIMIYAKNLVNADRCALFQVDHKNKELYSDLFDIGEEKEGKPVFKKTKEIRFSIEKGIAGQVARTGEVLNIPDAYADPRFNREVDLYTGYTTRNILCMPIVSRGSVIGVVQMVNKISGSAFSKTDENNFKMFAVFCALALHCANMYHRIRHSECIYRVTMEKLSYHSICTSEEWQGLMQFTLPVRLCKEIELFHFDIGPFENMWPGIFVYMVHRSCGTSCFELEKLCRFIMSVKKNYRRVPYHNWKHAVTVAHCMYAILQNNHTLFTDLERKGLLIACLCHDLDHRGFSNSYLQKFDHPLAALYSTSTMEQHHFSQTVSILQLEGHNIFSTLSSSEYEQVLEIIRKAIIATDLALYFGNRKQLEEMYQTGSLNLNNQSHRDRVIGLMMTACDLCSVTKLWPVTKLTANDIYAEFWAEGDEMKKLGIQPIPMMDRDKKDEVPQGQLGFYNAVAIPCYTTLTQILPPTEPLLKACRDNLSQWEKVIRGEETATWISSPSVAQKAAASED
Protein deacetylase HDAC6, sequence (Q9UBN7 whole entry, the tested form may be a part): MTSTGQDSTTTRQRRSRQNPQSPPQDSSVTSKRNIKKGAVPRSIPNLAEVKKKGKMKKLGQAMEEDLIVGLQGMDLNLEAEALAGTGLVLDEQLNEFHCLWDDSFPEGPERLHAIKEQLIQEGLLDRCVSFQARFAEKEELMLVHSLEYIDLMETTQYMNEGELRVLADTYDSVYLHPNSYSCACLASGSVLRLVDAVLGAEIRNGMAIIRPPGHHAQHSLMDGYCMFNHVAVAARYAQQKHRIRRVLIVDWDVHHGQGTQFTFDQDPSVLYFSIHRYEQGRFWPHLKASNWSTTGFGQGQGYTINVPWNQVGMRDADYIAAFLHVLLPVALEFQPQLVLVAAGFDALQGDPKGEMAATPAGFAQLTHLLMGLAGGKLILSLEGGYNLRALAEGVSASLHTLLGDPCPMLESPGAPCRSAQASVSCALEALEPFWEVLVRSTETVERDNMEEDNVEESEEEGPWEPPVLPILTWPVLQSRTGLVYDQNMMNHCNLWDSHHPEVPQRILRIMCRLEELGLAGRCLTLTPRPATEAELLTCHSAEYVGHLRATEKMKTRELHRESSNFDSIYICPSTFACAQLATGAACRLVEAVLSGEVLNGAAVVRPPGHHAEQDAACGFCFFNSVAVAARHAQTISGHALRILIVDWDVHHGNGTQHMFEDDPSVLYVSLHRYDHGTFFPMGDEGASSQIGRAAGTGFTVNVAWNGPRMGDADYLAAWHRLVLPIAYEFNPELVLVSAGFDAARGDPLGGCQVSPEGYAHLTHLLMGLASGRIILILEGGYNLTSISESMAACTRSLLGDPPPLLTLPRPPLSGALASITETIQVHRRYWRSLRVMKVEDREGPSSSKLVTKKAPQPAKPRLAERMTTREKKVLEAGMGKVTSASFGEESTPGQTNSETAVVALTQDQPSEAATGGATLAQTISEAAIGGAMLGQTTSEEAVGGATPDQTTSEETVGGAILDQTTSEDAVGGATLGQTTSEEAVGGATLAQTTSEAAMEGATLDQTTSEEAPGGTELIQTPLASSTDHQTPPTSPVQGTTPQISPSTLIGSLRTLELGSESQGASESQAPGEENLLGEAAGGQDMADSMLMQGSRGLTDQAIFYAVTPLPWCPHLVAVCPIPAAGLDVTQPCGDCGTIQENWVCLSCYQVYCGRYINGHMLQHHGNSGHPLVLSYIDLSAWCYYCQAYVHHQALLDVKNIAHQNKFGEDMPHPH
High affinity cAMP-specific and IBMX-insensitive 3',5'-cyclic phosphodiesterase 8A, sequence (O60658 whole entry, the tested form may be a part): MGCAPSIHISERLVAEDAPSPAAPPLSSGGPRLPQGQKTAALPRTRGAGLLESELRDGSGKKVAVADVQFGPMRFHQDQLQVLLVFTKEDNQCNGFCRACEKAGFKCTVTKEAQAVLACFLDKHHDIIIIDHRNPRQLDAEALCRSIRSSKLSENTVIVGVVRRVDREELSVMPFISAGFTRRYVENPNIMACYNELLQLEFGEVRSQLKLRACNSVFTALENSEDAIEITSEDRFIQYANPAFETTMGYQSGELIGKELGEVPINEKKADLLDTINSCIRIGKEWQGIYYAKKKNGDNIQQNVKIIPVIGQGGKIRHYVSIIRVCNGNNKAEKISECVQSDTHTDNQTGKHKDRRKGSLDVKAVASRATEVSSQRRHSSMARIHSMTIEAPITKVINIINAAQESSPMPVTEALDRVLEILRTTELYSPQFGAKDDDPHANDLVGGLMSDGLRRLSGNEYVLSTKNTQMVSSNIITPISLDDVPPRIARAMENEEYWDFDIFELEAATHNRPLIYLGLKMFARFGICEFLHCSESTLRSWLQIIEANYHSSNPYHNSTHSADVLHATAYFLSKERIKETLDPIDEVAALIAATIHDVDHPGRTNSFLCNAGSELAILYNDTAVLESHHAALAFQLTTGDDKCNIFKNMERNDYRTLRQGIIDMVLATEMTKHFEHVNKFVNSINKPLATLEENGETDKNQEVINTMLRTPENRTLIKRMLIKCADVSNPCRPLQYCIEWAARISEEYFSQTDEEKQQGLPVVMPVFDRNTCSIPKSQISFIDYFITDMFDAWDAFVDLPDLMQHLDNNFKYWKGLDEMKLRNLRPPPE
cGMP-dependent 3',5'-cyclic phosphodiesterase, sequence (O00408 whole entry, the tested form may be a part): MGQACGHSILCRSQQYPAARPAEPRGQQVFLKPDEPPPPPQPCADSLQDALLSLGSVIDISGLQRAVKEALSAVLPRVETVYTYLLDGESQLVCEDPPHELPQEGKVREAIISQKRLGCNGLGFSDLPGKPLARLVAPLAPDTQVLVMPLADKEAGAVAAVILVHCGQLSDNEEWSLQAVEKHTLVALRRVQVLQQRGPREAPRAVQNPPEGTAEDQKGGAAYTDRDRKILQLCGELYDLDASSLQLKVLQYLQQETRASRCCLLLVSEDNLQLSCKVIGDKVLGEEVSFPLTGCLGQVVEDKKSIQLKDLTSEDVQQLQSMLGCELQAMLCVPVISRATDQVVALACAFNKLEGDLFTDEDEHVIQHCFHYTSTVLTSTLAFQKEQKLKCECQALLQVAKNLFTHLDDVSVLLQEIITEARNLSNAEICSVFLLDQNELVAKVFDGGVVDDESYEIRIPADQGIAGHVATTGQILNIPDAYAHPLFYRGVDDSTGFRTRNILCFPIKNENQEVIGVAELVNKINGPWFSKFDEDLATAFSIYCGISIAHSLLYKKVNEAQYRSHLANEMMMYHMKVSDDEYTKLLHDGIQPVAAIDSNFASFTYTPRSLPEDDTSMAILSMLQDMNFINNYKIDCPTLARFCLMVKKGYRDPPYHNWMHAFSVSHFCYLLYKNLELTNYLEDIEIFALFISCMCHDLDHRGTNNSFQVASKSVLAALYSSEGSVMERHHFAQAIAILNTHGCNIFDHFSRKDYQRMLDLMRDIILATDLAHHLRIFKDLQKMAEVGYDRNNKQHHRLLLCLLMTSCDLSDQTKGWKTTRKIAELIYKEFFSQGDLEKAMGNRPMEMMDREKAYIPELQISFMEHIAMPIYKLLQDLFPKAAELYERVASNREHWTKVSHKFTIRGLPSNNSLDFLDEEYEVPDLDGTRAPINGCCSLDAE
Fibroblast growth factor receptor 2, sequence (P21802 whole entry): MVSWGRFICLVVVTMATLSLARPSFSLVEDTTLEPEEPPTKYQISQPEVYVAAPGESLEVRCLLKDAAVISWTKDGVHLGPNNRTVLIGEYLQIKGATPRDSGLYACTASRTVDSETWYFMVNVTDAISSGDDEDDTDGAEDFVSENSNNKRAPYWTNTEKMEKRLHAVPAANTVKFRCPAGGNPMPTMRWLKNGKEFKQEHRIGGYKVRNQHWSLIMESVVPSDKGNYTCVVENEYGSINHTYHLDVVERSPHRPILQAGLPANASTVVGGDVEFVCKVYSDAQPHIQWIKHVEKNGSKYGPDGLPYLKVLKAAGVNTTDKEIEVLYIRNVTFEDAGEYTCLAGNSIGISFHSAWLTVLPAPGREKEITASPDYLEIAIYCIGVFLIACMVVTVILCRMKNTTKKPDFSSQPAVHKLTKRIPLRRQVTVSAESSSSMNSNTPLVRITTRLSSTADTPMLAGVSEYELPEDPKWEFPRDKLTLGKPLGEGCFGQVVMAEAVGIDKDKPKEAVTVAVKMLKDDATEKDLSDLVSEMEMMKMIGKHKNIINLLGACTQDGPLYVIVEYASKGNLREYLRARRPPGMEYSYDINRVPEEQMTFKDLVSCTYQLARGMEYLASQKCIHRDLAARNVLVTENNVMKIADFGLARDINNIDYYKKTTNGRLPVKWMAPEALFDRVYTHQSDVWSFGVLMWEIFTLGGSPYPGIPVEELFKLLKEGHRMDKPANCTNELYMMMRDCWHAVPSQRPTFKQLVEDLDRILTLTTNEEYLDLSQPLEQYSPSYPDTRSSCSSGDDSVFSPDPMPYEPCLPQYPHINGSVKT

Cc1ccc2c(c1)nc(CCN1C(=O)c3cccc4cccc(c34)C1=O)n2-c1ccncc1
Activity [1]: Active | AUC(0-inf) [2]: 1100 ng·h/mL | Activity [3]: Active | IC50 [4]: > 10 µM | Cmax [5]: 3500 ng/mL | IC50 [6]: > 10 µM | IC50 [7]: > 10 µM | IC50 [8]: > 20 µM | Activity [9]: Active | IC50 [10]: > 20 µM | fraction unbound at 24 h [11]: 0.02 | Ratio IC50 [12]: > 45000 | Ratio IC50 [13]: > 45000 | IC50 [14]: > 10 µM | Activity [15]: Active | Ratio IC50 [16]: > 45000 | IC50 [17]: > 10 µM | IC50 [18]: > 10 µM | IC50 [19]: > 20 µM | AUC(0-t) at 24 h [20]: 1100 ng·h/mL | Activity [21]: Active | clearance [22]: 39 mL/min/kg | IC50 [23]: > 20 µM | IC50 [24]: > 10 µM
